According to PubChem BioAssay AID2295 (NMMLSC, 2010):
Active and inactive are the calls of the source.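 The calls were made as follows: active = EC50 of 30 microM or lower, as activator or inhibitor; inactive = the rest.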

Target: Regulator of G-protein signaling 4 (Homo sapiens) (UniProt P49798)
Experiment: small molecules altering RGS4 interaction with Galphao – biochemical, multiplexed bead flow cytometry, SAR compounds, SAR follow-up (AID 2295)
Details: bead-based flow cytometry, RGS4-AF488 Galphao binding
Method in brief: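 Assay system: Biotinylated human RGS4 on streptavidin beads, multiplexed with other RGS bead sets | Dosing: 9 points, threefold dilution steps | Times: 30-90 min incubation at room temperature | Signal: Flow cytometry, median bead green fluorescence | Evaluation: % response, EC50 and Ki (Kd 40 nM) | Replication: Duplicate values per compound concentration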

Chain of Regulator of G-protein signaling 4 (Homo sapiens) (P49798 whole entry, looked up): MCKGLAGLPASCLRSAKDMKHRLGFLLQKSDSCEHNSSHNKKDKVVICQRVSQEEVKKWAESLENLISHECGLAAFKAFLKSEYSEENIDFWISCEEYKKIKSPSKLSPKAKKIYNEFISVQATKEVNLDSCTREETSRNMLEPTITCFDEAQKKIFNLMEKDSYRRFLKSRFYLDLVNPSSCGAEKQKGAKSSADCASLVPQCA

**Q.** CC(=O)OCCCNc1cc(Sc2nc3ccccc3s2)c2nonc2c1[N+](=O)[O-] was tested. Which EC50 did it give?
**A.** Its EC50 is > 30 µM (inactive).

**Q.** With Cc1cccc(N2CCN(C(=O)Cn3sc4nc(C)cc(C)c4c3=O)CC2C)c1 (stereo not drawn) as the compound, how does the EC50 read?
**A.** The EC50 was > 30 µM (inactive).

**Q.** Which EC50 does the source give for Cc1[nH]n(-c2ccccc2)c(=S)c1C=NCCCN=Cc1c(C)[nH]n(-c2ccccc2)c1=S here?
**A.** Its EC50 is > 30 µM (inactive).

**Q.** For CC(NC(=O)c1sc2cc([N+](=O)[O-])ccc2c1Cl)C(C)(C)C (stereo not drawn), which EC50 is on record?
**A.** Its EC50 is > 30 µM (inactive).

**Q.** For NS(=O)(=O)c1ccc(N/N=C/c2ccc(O)c(O)c2O)c([N+](=O)[O-])c1, which EC50 is on record?
**A.** The EC50 was 1.2 µM.

Same assay, conditions: bead-based flow cytometry, RGS4-AF488 Galphao binding; measured here: Ki calculated from EC50

**Q.** How did the Ki turn out when O=c1c2ccccc2sn1-c1ccc(S(=O)(=O)N2CCCC2)cc1 was run?
**A.** The Ki was 270 nM.

**Q.** With CCN(CC)S(=O)(=O)c1cccc(-c2n[nH]c(=S)n2/N=C/c2ccc(C(=O)OC)cc2)c1 as the compound, how does the Ki read?
**A.** Its Ki is 8200 nM.

**Q.** Which Ki does the source give for COc1ccc(C2=CC(=O)C=CC2=O)cc1 here?
**A.** Its Ki is 490 nM.

**Q.** How did the Ki turn out when O=C1C(Cl)=C(N2CCCCC2)C(=O)C(Cl)=C1c1cnc(N2CCCCC2)s1 was run?
**A.** Its Ki is 230 nM.

**Q.** For CCC(=O)NC(c1ccc(C)cc1)c1cc([N+](=O)[O-])c2cccnc2c1O (stereo not drawn), which Ki is on record?
**A.** Its Ki is 5620 nM.

**Q.** With Cc1cc(Cl)ccc1N=c1ssnc1Cl as the compound, how does the Ki read?
**A.** The Ki was 260 nM.

**Q.** How did the Ki turn out when CN1CCN(C2=C(Cl)C(=O)C(c3cnc(N4CCCCC4)s3)=C(Cl)C2=O)CC1 was run?
**A.** Its Ki is 290 nM.

**Q.** How did the Ki turn out when O=C(Cc1csc(N2CCOCC2)n1)N/N=C/c1ccc(O)c(O)c1O was run?
**A.** The Ki was 940 nM.

**Q.** Which Ki does the source give for O=C(COc1ccccc1C(=O)N/N=C/c1ccc(O)c(O)c1)N/N=C/c1ccc(O)c(O)c1 here?
**A.** Its Ki is 140 nM.

**Q.** Which Ki does the source give for Cc1[nH]n(-c2ccccc2)c(=S)c1C=Nc1cccc([N+](=O)[O-])c1 here?
**A.** Its Ki is 9370 nM.

**Q.** For CCN(CC)S(=O)(=O)c1cccc(C(=O)N/N=C/c2ccc(O)c(O)c2O)c1, which Ki is on record?
**A.** Its Ki is 540 nM.

**Q.** How did the Ki turn out when O=c1c2ccccc2sn1-c1ccccc1 was run?
**A.** The Ki was 110 nM.

**Q.** Which Ki does the source give for Cc1cccc(N2CCN(C(=O)COc3nsc4nc(C)cc(C)c34)CC2C)c1 (stereo not drawn) here?
**A.** The Ki was 5830 nM.

**Q.** For CCOC(=O)c1sc(NC(=O)CSc2nnc(Cc3ccccc3)o2)c(C#N)c1C, which Ki is on record?
**A.** The Ki was 6680 nM.

**Q.** O=C(NCCCN1CCOCC1)c1sc2cc([N+](=O)[O-])ccc2c1Cl was tested. Which Ki did it give?
**A.** The Ki was 8570 nM.

**Q.** For CN=c1scc(C)n1/N=C/c1ccc(O)c(O)c1O, which Ki is on record?
**A.** Its Ki is 1460 nM.

**Q.** For NS(=O)(=O)c1ccc(N/N=C/c2ccc(O)c(O)c2O)c([N+](=O)[O-])c1, which Ki is on record?
**A.** Its Ki is 1020 nM.

**Q.** For CCN=c1scc(C)n1/N=C/c1ccc(O)c(O)c1O, which Ki is on record?
**A.** Its Ki is 3000 nM.
